Measured values as given in ChEMBL document CHEMBL1140586, “Design and synthesis of a functionally selective D3 agonist and its in vivo delivery via the intranasal route” (Bioorg Med Chem Lett, 2007).
The source made the active and inactive calls. No cut-off for these calls is given here.

How the values were obtained:
[1] = target: T1, 5-hydroxytryptamine receptor 1A (Homo sapiens) (UniProt P08908); assay: Binding affinity to human 5HT1A receptor at 10 uM
T1 sequence (whole entry): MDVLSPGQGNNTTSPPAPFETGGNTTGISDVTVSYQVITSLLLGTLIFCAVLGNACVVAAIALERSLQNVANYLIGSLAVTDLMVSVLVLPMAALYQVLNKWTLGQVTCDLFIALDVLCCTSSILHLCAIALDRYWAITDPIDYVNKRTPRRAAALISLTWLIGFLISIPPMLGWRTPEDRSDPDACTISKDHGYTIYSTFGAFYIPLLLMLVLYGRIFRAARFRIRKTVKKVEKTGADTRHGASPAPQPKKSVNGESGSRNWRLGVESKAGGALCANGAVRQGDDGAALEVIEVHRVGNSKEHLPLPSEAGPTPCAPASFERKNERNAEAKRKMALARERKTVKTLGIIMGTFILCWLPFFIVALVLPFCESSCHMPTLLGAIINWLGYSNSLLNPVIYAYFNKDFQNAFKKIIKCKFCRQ
Summary of the method: (§1)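 Single-concentration binding screen in the Cerep wide ligand profile panel at the human 5HT1A receptor. Read-out is percent binding activity at each test concentration.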

[2] = target: T2, Alpha-2A adrenergic receptor (Homo sapiens, UniProt P08913); assay: Binding affinity to human alpha-2A adrenergic receptor
T2 sequence (P08913 whole entry): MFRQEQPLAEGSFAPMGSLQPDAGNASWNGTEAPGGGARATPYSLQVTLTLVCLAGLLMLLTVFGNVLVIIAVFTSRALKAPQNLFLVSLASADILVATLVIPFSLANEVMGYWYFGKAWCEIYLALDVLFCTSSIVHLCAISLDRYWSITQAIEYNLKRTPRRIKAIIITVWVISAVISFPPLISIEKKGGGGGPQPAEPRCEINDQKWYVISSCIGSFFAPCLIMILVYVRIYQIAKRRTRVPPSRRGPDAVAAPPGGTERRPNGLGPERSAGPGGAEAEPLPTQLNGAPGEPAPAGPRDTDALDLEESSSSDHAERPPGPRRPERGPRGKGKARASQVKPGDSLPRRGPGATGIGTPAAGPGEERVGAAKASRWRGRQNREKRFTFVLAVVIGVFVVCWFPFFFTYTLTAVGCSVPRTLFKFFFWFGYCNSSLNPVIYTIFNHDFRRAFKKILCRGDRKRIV

[3] = Stability in rat hepatocytes; assay type: ADME, cell-based, Liver, Hepatocyte
Summary of the method: (§2)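 Rat, dog and human hepatocyte incubations; read-out was the disappearance half-life of parent compound, in minutes.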

[4] = target: T1, 5-hydroxytryptamine receptor 1A (Homo sapiens); assay: Binding affinity to human 5HT1A receptor at 100 nM; summary of the method: as §1
[5] = Protein binding in human plasma; assay type: ADME, cell-free; details: read-out: PB (converted)
[6] = target: 5-hydroxytryptamine receptor 2A (Rattus norvegicus, UniProt P14842); assay: Binding affinity to rat 5HT2A receptor
[7] = Tmax in dog at 0.3 mg/kg; assay type: ADME, organism-based, Canis lupus familiaris; parameters: dose 0.3 mg/kg; details: in vivo
Summary of the method: (§3)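 Dogs, male (n = 2) and female (n = 2). Compound freshly prepared in saline. The intravenous reference was a 10-min infusion at 3 ml/kg/h of a 0.2 mg/ml solution, giving a final dose of 0.1 mg/kg. Intranasal doses of 0.1 and 0.3 mg/kg were given as 100 µl into one nostril by spray device.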

Histamine H1 receptor = Histamine H1 receptor (Homo sapiens, UniProt P35367); assay: Binding affinity to human histamine H1 receptor
D(1A) dopamine receptor = D(1A) dopamine receptor (Homo sapiens, UniProt P21728); assay: Binding affinity to dopamine D1 receptor
Summary of the method: (§4)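 Broad commercial ligand-binding panel profiling, including dopamine D1 and D5 receptors; reported as IC50.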

[8] = Solubility of the compound; assay type: physicochemical
[9] = Stability in dog hepatocytes; assay type: ADME, cell-based, Liver, Hepatocyte; summary of the method: as §2
[10] = Intranasal bioavailability in rat at 2 mg/kg; assay type: ADME, organism-based; details: in vivo, inhaled or intranasal
Summary of the method: (§5)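 Rat study: compound freshly prepared in saline. An intravenous reference dose of 1 mg/kg was given as a bolus. Intranasal doses of 0.5 and 2 mg/kg were given as 20 µl into one nostril by pipette.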

[11] = target: Voltage-gated inwardly rectifying potassium channel KCNH2 (Homo sapiens, UniProt Q12809); assay: Displacement of dofetilide from hERG
Canis familiaris [12] = assay: Toxicity in sc dog assessed as hypotensive effects upto […]; assay type: organism-based, Canis lupus familiaris; details: in vivo
[13] = target: T1, 5-hydroxytryptamine receptor 1A (Homo sapiens); assay: Agonist activity at human recombinant 5HT1A at 1 uM; assay type: functional
Canis familiaris [14] = assay: Toxicity in sc dog assessed as emesis upto […]; assay type: organism-based, Canis lupus familiaris; details: in vivo
[15] = Apparent permeability across Caco-2 cells at 1 uM; assay type: ADME, cell-based; details: human
[16] = Half life in rat at 2 mg/kg administered by intranasal route; assay type: ADME, organism-based; parameters: dose 2 mg/kg; details: in vivo, inhaled or intranasal; summary of the method: as §5
[17] = Dissociation constant, pKa of the compound; assay type: physicochemical
Canis familiaris [18] = assay: Effect on male erectile dysfunction in sc dosed dog; assay type: functional, Canis lupus familiaris
Summary of the method: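 Animal models of male erectile dysfunction, with multiple subcutaneous dosing; ED50 expressed as free drug concentration.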

[19] = target: T3, Alpha-1A adrenergic receptor (Rattus norvegicus, UniProt P43140); assay: Binding affinity to rat alpha-1A adrenergic receptor
T3 sequence (P43140 whole entry): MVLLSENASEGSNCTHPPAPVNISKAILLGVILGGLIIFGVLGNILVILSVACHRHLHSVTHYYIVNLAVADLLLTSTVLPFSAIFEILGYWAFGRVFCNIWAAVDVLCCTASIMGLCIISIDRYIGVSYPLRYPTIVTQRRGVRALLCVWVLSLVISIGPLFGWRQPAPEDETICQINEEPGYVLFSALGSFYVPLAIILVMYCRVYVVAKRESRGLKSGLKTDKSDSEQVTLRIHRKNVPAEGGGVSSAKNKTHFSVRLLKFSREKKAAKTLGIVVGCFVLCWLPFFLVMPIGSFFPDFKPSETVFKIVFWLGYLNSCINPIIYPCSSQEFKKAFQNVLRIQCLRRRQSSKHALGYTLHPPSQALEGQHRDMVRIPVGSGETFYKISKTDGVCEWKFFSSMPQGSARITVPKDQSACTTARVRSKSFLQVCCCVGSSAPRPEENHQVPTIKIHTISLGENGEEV

[20] = Tmax in rat at 2 mg/kg administered by intranasal route; assay type: ADME, organism-based; parameters: dose 2 mg/kg; details: in vivo, inhaled or intranasal; summary of the method: as §5
D(3) dopamine receptor = D(3) dopamine receptor (Homo sapiens, UniProt P35462); assay: Agonist activity at human recombinant dopamine D3 receptor expressed in CHO cells assessed as inhibition of forskolin-stimulated cAMP accumulation; assay type: functional, cell-based
Canis familiaris [21] = assay: Toxicity in sc dog assessed as nausea upto […]; assay type: organism-based, Canis lupus familiaris; details: in vivo
[22] = Stability in human hepatocytes; assay type: ADME, cell-based, Liver, Hepatocyte; summary of the method: as §2
[23] = Distribution coefficient, log D at pH 7.4; assay type: physicochemical; details: octanol/water
[24] = Half life in dog at 0.3 mg/kg; assay type: ADME, organism-based, Canis lupus familiaris; parameters: dose 0.3 mg/kg; details: in vivo; summary of the method: as §3
D(1B) dopamine receptor = D(1B) dopamine receptor (Homo sapiens, UniProt P21918); assay: Binding affinity to dopamine D5 receptor; summary of the method: as §4
[25] = target: T4, Muscarinic acetylcholine receptor M1 (Homo sapiens, UniProt P11229); assay: Binding affinity to human muscarinic M1 receptor
T4 sequence (P11229 whole entry): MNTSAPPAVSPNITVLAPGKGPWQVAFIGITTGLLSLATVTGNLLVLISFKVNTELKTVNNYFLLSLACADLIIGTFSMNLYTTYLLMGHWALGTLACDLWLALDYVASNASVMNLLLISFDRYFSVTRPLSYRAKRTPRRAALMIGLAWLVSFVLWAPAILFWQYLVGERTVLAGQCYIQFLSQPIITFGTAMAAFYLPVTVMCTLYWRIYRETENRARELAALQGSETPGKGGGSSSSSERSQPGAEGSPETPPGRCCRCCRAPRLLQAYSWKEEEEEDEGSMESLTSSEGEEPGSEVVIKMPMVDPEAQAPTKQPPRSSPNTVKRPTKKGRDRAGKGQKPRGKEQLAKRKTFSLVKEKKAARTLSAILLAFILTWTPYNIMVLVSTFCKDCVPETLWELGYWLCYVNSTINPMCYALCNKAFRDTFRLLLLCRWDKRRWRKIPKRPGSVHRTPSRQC

[26] = Protein binding in rat plasma; assay type: ADME, cell-free; details: read-out: PB (converted)
[27] = Protein binding in dog plasma; assay type: ADME, cell-free, Canis lupus familiaris; details: read-out: PB (converted)
[28] = Intranasal bioavailability in dog at 0.3 mg/kg; assay type: ADME, organism-based, Canis lupus familiaris; details: in vivo, inhaled or intranasal; summary of the method: as §3
[29] = target: T5, 5-hydroxytryptamine receptor 1A (Homo sapiens, UniProt P08908); assay: Antagonist activity at human recombinant 5HT1A receptor; assay type: functional
T5 sequence (P08908 whole entry): T1 sequence (whole entry)

D(2) dopamine receptor = D(2) dopamine receptor (Homo sapiens, UniProt P14416); assay: Agonist activity at human recombinant dopamine D2 receptor expressed in rat pituitary cells assessed as inhibition of forskolin-stimulated cAMP accumulation; assay type: functional, cell-based, Pituitary gland cell
Sequence of D(2) dopamine receptor (P14416 whole entry): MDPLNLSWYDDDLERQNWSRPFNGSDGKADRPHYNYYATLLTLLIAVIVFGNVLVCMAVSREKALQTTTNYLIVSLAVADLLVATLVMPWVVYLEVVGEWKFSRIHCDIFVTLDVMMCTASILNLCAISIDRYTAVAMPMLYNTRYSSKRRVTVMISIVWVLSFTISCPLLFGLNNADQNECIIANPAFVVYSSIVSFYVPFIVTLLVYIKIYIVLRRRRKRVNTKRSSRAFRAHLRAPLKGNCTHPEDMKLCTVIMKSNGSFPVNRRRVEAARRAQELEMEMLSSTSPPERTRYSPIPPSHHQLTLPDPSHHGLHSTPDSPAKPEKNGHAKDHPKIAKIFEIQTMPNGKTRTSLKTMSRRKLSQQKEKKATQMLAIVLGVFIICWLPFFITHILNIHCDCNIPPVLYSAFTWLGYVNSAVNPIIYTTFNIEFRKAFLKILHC

Sequence of D(3) dopamine receptor (P35462 whole entry): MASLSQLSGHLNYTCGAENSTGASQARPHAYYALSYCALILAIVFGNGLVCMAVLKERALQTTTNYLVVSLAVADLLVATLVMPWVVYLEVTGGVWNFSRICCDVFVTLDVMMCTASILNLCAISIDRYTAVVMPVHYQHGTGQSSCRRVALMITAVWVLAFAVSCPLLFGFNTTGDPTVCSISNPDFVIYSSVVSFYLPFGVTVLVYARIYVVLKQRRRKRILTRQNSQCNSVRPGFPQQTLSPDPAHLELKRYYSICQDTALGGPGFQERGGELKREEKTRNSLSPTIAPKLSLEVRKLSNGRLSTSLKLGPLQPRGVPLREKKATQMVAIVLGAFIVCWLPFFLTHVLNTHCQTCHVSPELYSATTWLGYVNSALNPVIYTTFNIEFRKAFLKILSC
Sequence of D(1B) dopamine receptor (P21918 whole entry): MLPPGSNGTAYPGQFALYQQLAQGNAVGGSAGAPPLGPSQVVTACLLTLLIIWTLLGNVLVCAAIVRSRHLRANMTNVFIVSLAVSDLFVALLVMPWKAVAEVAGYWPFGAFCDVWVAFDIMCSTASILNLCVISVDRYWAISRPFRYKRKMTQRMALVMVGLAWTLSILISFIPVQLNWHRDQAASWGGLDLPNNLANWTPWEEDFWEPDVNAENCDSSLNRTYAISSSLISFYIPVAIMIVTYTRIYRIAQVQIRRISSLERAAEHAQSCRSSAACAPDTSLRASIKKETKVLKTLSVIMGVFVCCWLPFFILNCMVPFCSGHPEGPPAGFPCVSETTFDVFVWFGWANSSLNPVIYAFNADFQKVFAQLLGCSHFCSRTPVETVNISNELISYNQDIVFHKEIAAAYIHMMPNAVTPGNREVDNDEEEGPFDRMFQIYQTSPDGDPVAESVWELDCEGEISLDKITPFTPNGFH
Sequence of D(1A) dopamine receptor (P21728 whole entry): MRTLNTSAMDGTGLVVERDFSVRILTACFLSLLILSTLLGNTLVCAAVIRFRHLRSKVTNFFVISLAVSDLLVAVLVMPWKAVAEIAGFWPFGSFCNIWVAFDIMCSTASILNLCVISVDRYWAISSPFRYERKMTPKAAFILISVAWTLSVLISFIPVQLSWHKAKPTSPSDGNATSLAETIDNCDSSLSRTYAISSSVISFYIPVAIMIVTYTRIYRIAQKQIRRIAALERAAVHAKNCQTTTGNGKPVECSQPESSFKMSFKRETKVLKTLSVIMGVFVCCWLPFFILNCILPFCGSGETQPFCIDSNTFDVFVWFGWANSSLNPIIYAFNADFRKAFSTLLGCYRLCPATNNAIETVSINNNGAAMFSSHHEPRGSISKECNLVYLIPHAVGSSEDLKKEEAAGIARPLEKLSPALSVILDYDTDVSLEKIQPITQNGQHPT
Sequence of 5-hydroxytryptamine receptor 2A (P14842 whole entry): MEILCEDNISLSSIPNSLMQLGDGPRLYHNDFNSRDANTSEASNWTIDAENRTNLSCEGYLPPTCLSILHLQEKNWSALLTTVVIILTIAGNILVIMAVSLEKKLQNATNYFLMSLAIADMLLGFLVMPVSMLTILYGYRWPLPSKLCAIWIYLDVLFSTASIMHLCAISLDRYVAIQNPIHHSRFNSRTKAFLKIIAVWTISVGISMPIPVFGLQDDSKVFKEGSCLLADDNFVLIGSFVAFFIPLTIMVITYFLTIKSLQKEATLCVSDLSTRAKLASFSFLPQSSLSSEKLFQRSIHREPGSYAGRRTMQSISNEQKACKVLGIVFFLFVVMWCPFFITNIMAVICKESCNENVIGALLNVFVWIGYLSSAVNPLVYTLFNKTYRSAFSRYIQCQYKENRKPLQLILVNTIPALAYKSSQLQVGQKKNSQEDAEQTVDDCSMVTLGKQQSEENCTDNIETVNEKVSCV
Sequence of Histamine H1 receptor (P35367 whole entry): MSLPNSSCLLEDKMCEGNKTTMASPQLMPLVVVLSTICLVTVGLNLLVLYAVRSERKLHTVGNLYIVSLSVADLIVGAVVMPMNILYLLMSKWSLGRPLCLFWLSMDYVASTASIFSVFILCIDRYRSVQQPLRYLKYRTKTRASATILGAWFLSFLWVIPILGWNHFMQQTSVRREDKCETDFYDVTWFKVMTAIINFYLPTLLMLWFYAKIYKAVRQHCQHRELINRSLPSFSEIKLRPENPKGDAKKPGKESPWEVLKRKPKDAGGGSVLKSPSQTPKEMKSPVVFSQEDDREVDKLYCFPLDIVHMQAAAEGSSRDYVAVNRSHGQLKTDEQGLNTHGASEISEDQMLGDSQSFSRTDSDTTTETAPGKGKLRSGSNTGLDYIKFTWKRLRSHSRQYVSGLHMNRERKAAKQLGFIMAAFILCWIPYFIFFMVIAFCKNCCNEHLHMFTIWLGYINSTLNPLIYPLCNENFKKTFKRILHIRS
Sequence of Voltage-gated inwardly rectifying potassium channel KCNH2 (Q12809 whole entry): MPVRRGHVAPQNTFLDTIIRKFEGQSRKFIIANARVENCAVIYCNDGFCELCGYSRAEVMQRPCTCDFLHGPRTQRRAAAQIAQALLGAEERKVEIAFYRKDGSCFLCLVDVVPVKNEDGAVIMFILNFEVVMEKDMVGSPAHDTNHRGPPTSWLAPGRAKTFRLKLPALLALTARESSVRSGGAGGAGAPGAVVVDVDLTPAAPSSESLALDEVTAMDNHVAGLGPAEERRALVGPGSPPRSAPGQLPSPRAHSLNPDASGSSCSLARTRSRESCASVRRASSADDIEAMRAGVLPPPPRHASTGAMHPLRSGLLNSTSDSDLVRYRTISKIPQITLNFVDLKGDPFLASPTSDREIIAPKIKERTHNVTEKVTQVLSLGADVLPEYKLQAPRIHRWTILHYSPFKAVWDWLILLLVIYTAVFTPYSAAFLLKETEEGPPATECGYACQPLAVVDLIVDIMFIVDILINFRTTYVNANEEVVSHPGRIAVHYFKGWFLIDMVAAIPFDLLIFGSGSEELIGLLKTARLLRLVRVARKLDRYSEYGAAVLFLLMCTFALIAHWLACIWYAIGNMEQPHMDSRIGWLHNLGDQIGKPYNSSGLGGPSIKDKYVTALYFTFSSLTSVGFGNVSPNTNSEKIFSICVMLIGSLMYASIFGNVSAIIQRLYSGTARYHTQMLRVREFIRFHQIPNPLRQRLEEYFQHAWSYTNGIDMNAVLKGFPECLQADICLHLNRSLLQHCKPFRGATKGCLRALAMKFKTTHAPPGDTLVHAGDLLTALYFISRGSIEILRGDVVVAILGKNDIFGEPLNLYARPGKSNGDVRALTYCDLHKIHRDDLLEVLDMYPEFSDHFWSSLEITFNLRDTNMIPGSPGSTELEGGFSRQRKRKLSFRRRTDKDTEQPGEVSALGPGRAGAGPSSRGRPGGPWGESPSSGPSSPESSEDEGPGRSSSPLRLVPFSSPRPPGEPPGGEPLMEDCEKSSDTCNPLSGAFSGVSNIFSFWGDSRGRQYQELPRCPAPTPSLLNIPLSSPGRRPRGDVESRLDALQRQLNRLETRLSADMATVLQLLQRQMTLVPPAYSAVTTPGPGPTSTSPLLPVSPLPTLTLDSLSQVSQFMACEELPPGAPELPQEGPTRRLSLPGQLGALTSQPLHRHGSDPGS

Q: Which results are given for `CCCN1CCO[C@H](c2cccc(O)c2)C1`?
A: Activity [1]: 95%; Ki [2]: > 1000 nM; half-life [3]: 28 min; Activity [4]: 16%; fraction unbound [5]: 0.35; Ki [6]: 970 nM; Tmax [7]: 5 min; Ki (Histamine H1 receptor): > 2000 nM; IC50 (D(1A) dopamine receptor): > 10 µM; solubility [8]: > 1000 mg/mL; half-life [9]: 18 min; bioavailability [10]: 20%; Ki [11]: > 4 µM; Activity (Canis familiaris [12]): Non-toxic; Activity [13]: inactive; Activity (Canis familiaris [14]): Non-toxic; Papp at 1 µM [15]: 38 ×10⁻⁶ cm/s; half-life [16]: 18 min; pKa [17]: 7.4; ED50 (Canis familiaris [18]): 0.2 nM; Ki [19]: > 1000 nM; Tmax [20]: 5 min; EC50 (D(3) dopamine receptor): 8 nM; Emax (D(3) dopamine receptor): > 90%; Activity (Canis familiaris [21]): Non-toxic; half-life [22]: 61 min; logD [23]: 1; half-life [24]: 96 min; IC50 (D(1B) dopamine receptor): > 10 µM; Ki [25]: > 1000 nM; fraction unbound [26]: 0.59; fraction unbound [27]: 0.24; bioavailability [28]: 33%; IC50 [29]: > 20 µM; EC50 (D(2) dopamine receptor): > 10 µM
